Data published in ChEMBL document CHEMBL3352604, “Development of novel azabenzofuran TRPA1 antagonists as in vivo tools” (Bioorg Med Chem Lett, 2014).
In brackets after ≈: the same amount, converted by molar mass.

Tests used:
[1] = molecular target: T1, Transient receptor potential cation channel subfamily A member 1 (Rattus norvegicus, UniProt Q6RI86); assay: Antagonist activity at rat TRPA1 assessed as inhibition of AITC-induced calcium uptake by [45Ca2+] fluorimetry assay
Outline: (§1)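 Antagonism read by 45Ca2+ fluorimetry in cells expressing rat or human TRPA1. IC50 determined. Where no IC50 was obtained, % inhibition was measured at a single 2 μM point.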

[2] = molecular target: T2, Transient receptor potential cation channel subfamily A member 1 (Homo sapiens, UniProt O75762); assay: Antagonist activity at human TRPA1 assessed as inhibition of AITC-induced calcium uptake by [45Ca2+] fluorimetry assay; outline: as §1
[3] = molecular target: T1, Transient receptor potential cation channel subfamily A member 1; assay: Agonist activity at rat TRPA1 by [45Ca2+] fluorimetry assay
[4] = molecular target: T2, Transient receptor potential cation channel subfamily A member 1; assay: Agonist activity at human TRPA1 by [45Ca2+] fluorimetry assay
[5] = Solubility in 0.01 N HCl solution in water; assay type: physicochemical
Outline: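 Solubility measured in 0.01 N hydrogen chloride solution in water.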

[6] = Solubility in PBS buffer at pH 7.4; assay type: physicochemical
Outline: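 Solubility measured in phosphate buffered saline, pH 7.4.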

[7] = Solubility in fasted state simulated intestinal fluid at pH 6.8; assay type: ADME
[8] = Clearance in human liver microsomes; assay type: ADME; conditions: read-out: CLH
[9] = Clearance in rat liver microsomes; assay type: ADME; conditions: read-out: CLH
[10] = Fraction unbound in rat plasma by equilibrium dialysis method; assay type: ADME, cell-free
[11] = Clearance in Sprague-Dawley rat at 0.5 mg/kg, iv; assay type: ADME, organism-based; design: dose 0.5 mg/kg, route intravenous; conditions: in vivo
Outline: (§2)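 Male Sprague-Dawley rats (n = 3) given 0.5 mg/kg iv in DMSO.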

Rattus norvegicus [12] = assay: Unbound clearance in Sprague-Dawley rat at 0.5 mg/kg, iv; assay type: ADME, organism-based; design: dose 0.5 mg/kg, route intravenous; conditions: in vivo; outline: as §2
[13] = Volume of distribution at steady state in Sprague-Dawley rat at 0.5 mg/kg, iv; assay type: ADME, organism-based; design: dose 0.5 mg/kg, route intravenous; conditions: in vivo, read-out: Vdss; outline: as §2
[14] = Half life in Sprague-Dawley rat at 0.5 mg/kg, iv; assay type: ADME, organism-based; design: dose 0.5 mg/kg, route intravenous; conditions: in vivo; outline: as §2
Rattus norvegicus [15] = assay: fCmax in fasted Sprague-Dawley rat at 10 mg/kg, po; assay type: ADME, organism-based; design: dose 10 mg/kg, route oral; conditions: in vivo
Outline: (§3)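 Male Sprague-Dawley rats (n = 3) dosed po in 2% HPMC, 1% Tween 80 in H2O, pH 2.2 with MSA. Animals fasted during the PK study.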

[16] = Oral bioavailability in fasted Sprague-Dawley rat at 10 mg/kg; assay type: ADME, organism-based; conditions: in vivo; outline: as §3
[17] = molecular target: Transient receptor potential cation channel subfamily A member 1 (Rattus norvegicus) (UniProt Q6RI86); assay: Antagonist activity at rat TRPA1 assessed as inhibition of AITC-induced calcium uptake at 2 uM by [45Ca2+] fluorimetry assay
Outline: (§4)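 45Ca2+ uptake fluorimetry in cells expressing rat or human TRPA1, run in parallel for both species. The value is single-point percent inhibition at 2 µM test compound, reported when no IC50 was obtained. Compounds were also run without agonist to check for channel agonism.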

[18] = molecular target: T2, Transient receptor potential cation channel subfamily A member 1; assay: Antagonist activity at human TRPA1 assessed as inhibition of AITC-induced calcium uptake at 2 uM by [45Ca2+] fluorimetry assay; outline: as §4

T2 sequence (O75762 whole entry): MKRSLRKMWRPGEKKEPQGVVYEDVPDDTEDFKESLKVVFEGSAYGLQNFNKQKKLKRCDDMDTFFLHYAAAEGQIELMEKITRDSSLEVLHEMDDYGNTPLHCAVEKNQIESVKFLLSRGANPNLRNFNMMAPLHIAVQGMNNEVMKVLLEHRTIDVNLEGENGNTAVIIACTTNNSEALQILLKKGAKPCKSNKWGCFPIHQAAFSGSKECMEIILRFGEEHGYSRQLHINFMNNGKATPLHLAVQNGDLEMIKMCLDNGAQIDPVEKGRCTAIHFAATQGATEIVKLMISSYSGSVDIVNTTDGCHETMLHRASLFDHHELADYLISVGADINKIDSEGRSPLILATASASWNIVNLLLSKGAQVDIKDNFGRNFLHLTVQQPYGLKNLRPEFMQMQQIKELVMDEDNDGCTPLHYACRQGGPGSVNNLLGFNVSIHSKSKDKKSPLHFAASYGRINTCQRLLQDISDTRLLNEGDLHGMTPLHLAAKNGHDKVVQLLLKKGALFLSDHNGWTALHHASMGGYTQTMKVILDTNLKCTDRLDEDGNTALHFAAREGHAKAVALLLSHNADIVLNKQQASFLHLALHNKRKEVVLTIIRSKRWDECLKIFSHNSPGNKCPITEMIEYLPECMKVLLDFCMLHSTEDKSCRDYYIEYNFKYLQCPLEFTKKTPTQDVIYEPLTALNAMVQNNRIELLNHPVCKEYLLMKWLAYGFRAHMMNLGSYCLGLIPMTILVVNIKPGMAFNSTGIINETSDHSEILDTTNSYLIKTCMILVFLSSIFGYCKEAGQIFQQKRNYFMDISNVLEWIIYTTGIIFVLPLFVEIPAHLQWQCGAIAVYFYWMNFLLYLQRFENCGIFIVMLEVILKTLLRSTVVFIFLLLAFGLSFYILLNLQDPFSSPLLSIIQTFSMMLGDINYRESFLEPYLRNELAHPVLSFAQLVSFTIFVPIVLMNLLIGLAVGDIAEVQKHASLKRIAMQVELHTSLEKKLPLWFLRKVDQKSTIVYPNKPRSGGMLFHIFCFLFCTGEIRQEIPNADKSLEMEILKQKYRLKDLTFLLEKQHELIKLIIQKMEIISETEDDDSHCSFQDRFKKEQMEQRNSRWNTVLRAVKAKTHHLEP
T1 sequence (Q6RI86 whole entry): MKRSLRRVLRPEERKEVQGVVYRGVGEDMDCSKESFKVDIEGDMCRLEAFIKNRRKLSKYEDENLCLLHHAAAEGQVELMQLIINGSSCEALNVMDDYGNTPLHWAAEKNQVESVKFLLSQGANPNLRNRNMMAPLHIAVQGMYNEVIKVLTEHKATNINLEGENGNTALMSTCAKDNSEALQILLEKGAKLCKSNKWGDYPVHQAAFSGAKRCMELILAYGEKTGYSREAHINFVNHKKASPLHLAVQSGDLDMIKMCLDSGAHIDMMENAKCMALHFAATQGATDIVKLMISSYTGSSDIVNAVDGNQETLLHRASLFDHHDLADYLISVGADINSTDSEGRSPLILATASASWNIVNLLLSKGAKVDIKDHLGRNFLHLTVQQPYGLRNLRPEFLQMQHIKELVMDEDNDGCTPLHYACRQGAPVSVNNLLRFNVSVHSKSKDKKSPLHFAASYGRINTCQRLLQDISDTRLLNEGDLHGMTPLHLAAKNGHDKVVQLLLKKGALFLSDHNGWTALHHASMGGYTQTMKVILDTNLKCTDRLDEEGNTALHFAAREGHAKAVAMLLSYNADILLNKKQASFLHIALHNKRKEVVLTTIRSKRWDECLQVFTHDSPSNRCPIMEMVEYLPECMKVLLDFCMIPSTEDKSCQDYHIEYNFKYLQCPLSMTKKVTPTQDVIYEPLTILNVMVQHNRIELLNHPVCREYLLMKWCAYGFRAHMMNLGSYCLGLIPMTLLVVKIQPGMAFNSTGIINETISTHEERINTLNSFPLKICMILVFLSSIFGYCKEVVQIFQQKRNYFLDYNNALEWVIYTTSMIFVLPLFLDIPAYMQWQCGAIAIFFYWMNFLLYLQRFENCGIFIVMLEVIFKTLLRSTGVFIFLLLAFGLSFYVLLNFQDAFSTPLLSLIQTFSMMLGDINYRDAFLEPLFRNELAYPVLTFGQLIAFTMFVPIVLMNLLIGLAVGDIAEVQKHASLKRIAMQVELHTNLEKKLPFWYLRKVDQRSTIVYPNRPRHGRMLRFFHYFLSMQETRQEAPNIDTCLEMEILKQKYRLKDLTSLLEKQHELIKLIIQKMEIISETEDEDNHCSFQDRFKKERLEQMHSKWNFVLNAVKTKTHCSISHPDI
Chain of Transient receptor potential cation channel subfamily A member 1 (Rattus norvegicus) (Q6RI86 whole entry): as above

Row | Compound | IC50 [1] [µM] | IC50 [2] [µM] | EC50 [3] [µM] | EC50 [4] [µM] | solubility [5] [µg/mL] | solubility [6] [µg/mL] | solubility [7] [µg/mL] | microsomal CLint [8] [µL/min/mg] | microsomal CLint [9] [µL/min/mg] | fraction unbound [10] | clearance [11] [mL/min/kg] | CL free (Rattus norvegicus [12]) [mL/min/kg] | Vd [13] [L/kg] | half-life [14] [h] | fCmax (Rattus norvegicus [15]) [µM] | bioavailability [16] [%] | inhibition [17] [%] | inhibition [18] [%]
1 | COCCCOc1cccc([C@H]2NC(=S)NC3=C2C(=O)c2ccccc23)c1 | 0.019 | 0.026 | > 40 | > 40 | 5 (≈ 13.1 µM) | 4 (≈ 10.5 µM) | 12 (≈ 31.5 µM) | 150 | 230 | 0.01 | 48.3 | 4830 | 4.7 | 2.1 | 0.005 | 10 |  | 
2 | COCCCOc1cncc(C2NC(=S)NC3=C2C(=O)c2ccccc23)c1 (centres undefined) | 0.53 | 1.2 | > 40 | > 40 | 120 (≈ 315 µM) | 2.8 (≈ 7.34 µM) | 14 (≈ 36.7 µM) | 90 | 200 |  |  |  |  |  |  |  |  | 
3 | COCCCOc1cc(C2NC(=S)NC3=C2C(=O)c2ccccc23)ccn1 (centres undefined) | > 40 | > 40 | > 40 | > 40 | 22 (≈ 57.7 µM) |  |  | 82 | 350 |  |  |  |  |  |  |  |  | 
4 | COCCCOc1cccc(C2NC(=S)NC3=C2C(=O)c2ccccc23)n1 (centres undefined) | 1 | 0.97 | > 40 | > 40 | 17 (≈ 44.6 µM) | 36 (≈ 94.4 µM) | 35 (≈ 91.8 µM) | 160 | 230 |  |  |  |  |  |  |  |  | 
5 | COCCCOc1cccc(C2NC(=S)NC3=C2C(=O)c2ccccc23)c1 (racemic) | 0.028 | 0.03 | > 40 | > 40 | 1 (≈ 2.63 µM) | 10 (≈ 26.3 µM) | 23 (≈ 60.5 µM) |  |  |  |  |  |  |  |  |  |  | 
6 | COCCCOc1ccnc(C2NC(=S)NC3=C2C(=O)c2ccccc23)c1 (centres undefined) | > 2 | > 2 | > 40 | > 40 | 500 (≈ 1310 µM) | 62 (≈ 163 µM) | 39 (≈ 102 µM) | 43 | 220 |  |  |  |  |  |  |  | 0 | 1
